pEC50, pIC50: −log10 of the molar value.
Assays:
[1] = target: Metabotropic glutamate receptor 2 (Rattus norvegicus, UniProt P31421); assay: Negative allosteric modulation of rat mGlu2 receptor expressed in HEK cells assessed as decrease in glutamate-induced thallium flux incubated for 142 secs followed by glutamate addition measured after 120 secs by Fluo4-AM dye based fluorescence assay; type: functional, cell-based
[2] = target: Adenosine receptor A3 (Homo sapiens) (UniProt P0DMS8); assay: Displacement of [125I] AB-MECA from full length human recombinant A3 receptor expressed in CHOK1 cell membranes at 10 uM after 60 mins by scintillation counting method relative to control
In short: (§1)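 Single-concentration screen at 10 μM in an outsourced profiling panel of 68 GPCRs, ion channels and transporters. Activity read out as percent inhibition of specific radioligand binding.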

[3] = target: Neuropeptide Y receptor type 2 (Homo sapiens) (UniProt P49146); assay: Displacement of [125I] Peptide YY from Y2 receptor in human KAN-TS cell membrane at 10 uM after 120 mins by scintillation counting method relative to control; type: cell membranes; in short: as §1
Neuropeptide Y receptor type 2 (Homo sapiens), sequence (P49146 whole entry): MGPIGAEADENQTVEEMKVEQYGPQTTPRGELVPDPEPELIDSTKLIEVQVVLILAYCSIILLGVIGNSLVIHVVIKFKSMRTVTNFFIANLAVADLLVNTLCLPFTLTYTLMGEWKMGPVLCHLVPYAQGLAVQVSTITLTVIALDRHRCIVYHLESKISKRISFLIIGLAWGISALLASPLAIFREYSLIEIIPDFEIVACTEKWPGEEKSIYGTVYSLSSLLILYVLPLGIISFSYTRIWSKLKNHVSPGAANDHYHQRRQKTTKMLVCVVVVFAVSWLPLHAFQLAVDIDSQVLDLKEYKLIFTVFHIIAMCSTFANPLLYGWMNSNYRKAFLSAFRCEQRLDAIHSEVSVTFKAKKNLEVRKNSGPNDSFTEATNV

[4] = target: Metabotropic glutamate receptor 3 (Rattus norvegicus, UniProt P31422); assay: Negative allosteric modulation of rat mGlu3 receptor expressed in HEK cells harboring GIRK channel assessed as decrease in glutamate-induced thallium flux incubated for 142 secs followed by glutamate addition measured after 120 secs by Fluo4-AM dye based fluorescence assay; type: functional, cell-based
Metabotropic glutamate receptor 3, sequence (P31422 whole entry): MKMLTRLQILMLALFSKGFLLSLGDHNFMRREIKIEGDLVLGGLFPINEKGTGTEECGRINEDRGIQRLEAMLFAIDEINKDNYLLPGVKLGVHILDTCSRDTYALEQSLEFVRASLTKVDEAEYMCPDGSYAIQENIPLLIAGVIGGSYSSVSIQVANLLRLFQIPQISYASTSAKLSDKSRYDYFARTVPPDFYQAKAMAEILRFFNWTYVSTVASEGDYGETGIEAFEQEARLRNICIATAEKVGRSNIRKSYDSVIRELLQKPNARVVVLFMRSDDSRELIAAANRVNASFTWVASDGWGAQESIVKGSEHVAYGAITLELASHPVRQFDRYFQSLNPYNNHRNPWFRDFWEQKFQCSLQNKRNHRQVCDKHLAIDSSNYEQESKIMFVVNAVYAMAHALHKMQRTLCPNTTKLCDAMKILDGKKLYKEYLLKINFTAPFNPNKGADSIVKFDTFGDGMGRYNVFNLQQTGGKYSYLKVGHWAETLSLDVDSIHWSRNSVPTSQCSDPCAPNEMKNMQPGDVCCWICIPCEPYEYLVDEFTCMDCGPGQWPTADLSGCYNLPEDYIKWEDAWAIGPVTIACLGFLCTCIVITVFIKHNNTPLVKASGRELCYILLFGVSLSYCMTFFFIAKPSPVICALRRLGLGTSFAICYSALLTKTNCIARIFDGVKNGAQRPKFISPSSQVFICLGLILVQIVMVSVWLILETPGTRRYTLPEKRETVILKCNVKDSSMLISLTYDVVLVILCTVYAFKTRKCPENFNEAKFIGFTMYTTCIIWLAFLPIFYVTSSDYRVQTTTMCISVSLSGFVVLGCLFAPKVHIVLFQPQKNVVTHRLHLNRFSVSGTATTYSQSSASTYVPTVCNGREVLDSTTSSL

[5] = target: Endothelin-1 receptor (Homo sapiens) (UniProt P25101); assay: Displacement of [125I] endothelin-1 from recombinant human ETA receptor expressed in CHOK1 cell membranes at 10 uM after 120 mins by scintillation counting method relative to control; in short: as §1
[6] = target: Adenosine receptor A2a (Homo sapiens) (UniProt P29274); assay: Displacement of [3H] CGS-21680 from full length human recombinant A2a receptor expressed in HEK293 cell membranes at 10 uM after 90 mins by scintillation counting method relative to control; in short: as §1
[7] = target: Adenosine receptor A1 (Homo sapiens) (UniProt P30542); assay: Displacement of [3H] DPCPX from full length human recombinant A1 receptor expressed in CHOK1 cell membranes at 10 uM after 90 mins by scintillation counting method relative to control; in short: as §1
Adenosine receptor A1 (Homo sapiens), sequence (P30542 whole entry): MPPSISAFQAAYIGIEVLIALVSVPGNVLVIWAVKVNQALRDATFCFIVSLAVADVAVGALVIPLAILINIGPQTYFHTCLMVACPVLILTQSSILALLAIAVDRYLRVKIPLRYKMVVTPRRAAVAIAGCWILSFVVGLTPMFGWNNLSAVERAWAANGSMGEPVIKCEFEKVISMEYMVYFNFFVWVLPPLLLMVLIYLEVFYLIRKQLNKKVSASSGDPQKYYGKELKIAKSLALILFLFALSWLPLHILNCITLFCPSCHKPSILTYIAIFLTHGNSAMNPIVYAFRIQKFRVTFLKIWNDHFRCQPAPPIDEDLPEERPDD

[8] = target: Mu-type opioid receptor (Homo sapiens) (UniProt P35372); assay: Displacement of [3H] diprenorphine from recombinant human mu opioid receptor expressed in CHOK1 cell membranes at 10 uM after 60 mins by scintillation counting method relative to control; in short: as §1
Mu-type opioid receptor (Homo sapiens), sequence (P35372 whole entry): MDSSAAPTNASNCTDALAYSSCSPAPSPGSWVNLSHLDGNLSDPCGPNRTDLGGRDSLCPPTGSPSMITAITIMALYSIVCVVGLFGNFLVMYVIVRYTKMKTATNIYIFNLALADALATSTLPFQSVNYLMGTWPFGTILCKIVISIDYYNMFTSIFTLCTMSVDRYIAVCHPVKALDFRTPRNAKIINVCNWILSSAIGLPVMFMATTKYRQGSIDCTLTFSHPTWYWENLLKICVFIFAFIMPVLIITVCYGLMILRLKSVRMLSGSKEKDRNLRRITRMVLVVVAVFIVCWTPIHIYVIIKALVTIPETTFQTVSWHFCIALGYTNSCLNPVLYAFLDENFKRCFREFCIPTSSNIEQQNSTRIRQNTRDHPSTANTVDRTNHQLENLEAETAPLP

[9] = target: L-type calcium channel, benzothiazepine site (Rattus norvegicus, UniProt P22002+P27732+Q02485); assay: Inhibition of rat L-type calcium channel benzothiazepine site at 10 uM relative to control; type: protein assay
[10] = target: Estrogen receptor (Homo sapiens) (UniProt P03372); assay: Displacement of [3H] estradiol from full length human recombinant ERalpha receptor expressed in Sf9 insect cells at 10 uM after 120 mins by scintillation counting method relative to control
Estrogen receptor (Homo sapiens), sequence (P03372 whole entry): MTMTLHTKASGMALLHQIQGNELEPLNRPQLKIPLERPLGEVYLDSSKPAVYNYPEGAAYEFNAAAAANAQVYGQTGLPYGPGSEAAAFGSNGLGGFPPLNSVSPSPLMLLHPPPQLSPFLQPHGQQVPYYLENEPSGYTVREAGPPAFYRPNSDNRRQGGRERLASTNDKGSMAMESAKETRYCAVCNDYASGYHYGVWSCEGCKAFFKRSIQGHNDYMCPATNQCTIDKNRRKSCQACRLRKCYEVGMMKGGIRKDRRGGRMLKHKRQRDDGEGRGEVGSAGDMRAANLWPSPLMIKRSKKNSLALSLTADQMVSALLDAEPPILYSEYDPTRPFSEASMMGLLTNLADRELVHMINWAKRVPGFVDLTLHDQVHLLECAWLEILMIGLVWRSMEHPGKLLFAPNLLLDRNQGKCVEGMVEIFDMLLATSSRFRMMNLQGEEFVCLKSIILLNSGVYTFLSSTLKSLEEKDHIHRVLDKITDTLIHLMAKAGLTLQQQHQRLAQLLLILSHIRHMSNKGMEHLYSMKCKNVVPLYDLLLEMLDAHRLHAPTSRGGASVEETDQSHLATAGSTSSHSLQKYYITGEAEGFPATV

[11] = system: Mus musculus; assay: Toxicity in wild-type C57/B6 mouse assessed as sedation at 50 mg/kg, ip; type: organism-based; conditions: in vivo
[12] = target: L-type calcium channel, dihydropyridine site (Rattus norvegicus, UniProt P22002+P27732+Q02485); assay: Inhibition of rat L-type calcium channel dihydropyridine site at 10 uM relative to control; type: protein assay
[13] = target: Sodium-dependent noradrenaline transporter (Homo sapiens) (UniProt P23975); assay: Displacement of [125I] RTI-55 from full length human recombinant NET expressed in MDCK cell membranes at 10 uM after 180 mins by scintillation counting method relative to control; in short: as §1
[14] = organism: Rattus norvegicus; assay: Displacement of [35S] ATP-alphaS from Wistar rat brain P2Y receptor at 10 uM measured after 60 mins by scintillation counting method relative to control; in short: as §1
[15] = organism: Rattus norvegicus; assay: Inhibition of rat N-type calcium channel at 10 uM relative to control
In short: (§2)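 Single-concentration screen at 10 μM within a commercial lead-profiling panel of 68 GPCRs, ion channels and transporters. Activity read as percent inhibition of specific radioligand binding to each target.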

[16] = target: Interleukin-1 receptor type 1 (Mus musculus) (UniProt P13504); assay: Inhibition of mouse IL-1 receptor at 10 uM relative to control; in short: as §2
[17] = target: Histamine H3 receptor (Homo sapiens) (UniProt Q9Y5N1); assay: Displacement of [3H] N-alpha-methylhistamine from recombinant human H3 receptor expressed in CHOK1 cell membranes at 10 uM after 120 mins by scintillation counting method relative to control; in short: as §1
[18] = target: Metabotropic glutamate receptor 5 (Rattus norvegicus, UniProt P31424); assay: Negative allosteric modulation of rat mGlu5 receptor expressed in HEK cells assessed as decrease in glutamate-induced thallium flux incubated for 142 secs followed by glutamate addition measured after 120 secs by Fluo4-AM dye based fluorescence assay; type: functional, cell-based
[19] = target: Muscarinic acetylcholine receptor M3 (Homo sapiens) (UniProt P20309); assay: Displacement of [3H] N-methylscopolamine from recombinant human M3 receptor expressed in CHOK1 cell membranes at 10 uM after 120 mins by scintillation counting method relative to control; in short: as §1
Muscarinic acetylcholine receptor M3 (Homo sapiens), sequence (P20309 whole entry, looked up): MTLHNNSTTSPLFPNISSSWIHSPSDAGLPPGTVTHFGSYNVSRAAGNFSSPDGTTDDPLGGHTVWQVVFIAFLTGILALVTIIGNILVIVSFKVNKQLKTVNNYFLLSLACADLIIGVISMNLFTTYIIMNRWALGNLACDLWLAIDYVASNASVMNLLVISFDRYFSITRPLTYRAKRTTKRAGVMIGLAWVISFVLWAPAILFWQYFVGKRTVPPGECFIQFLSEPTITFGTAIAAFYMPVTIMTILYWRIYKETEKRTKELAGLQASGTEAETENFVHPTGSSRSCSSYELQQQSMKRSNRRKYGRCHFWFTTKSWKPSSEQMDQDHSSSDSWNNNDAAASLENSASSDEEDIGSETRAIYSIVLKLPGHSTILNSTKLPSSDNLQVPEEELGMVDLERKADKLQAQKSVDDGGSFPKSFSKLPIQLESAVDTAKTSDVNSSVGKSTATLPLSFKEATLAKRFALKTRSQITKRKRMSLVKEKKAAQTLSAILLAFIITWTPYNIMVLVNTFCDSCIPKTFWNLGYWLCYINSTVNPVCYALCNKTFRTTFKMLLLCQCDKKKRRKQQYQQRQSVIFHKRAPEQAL

[20] = target: Melatonin receptor type 1A (Homo sapiens) (UniProt P48039); assay: Inhibition of human MT1 receptor at 10 uM relative to control; in short: as §2
Melatonin receptor type 1A (Homo sapiens), sequence (P48039 whole entry): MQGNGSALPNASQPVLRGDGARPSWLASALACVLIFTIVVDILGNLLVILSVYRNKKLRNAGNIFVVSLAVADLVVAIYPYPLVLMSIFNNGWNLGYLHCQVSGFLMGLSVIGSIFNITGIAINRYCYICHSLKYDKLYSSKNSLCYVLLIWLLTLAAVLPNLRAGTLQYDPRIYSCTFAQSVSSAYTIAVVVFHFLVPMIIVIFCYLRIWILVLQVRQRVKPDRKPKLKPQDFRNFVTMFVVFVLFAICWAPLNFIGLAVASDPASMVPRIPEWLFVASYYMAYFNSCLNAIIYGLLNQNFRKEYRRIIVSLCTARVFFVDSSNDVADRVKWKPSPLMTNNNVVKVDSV

[21] = target: Cannabinoid receptor 1 (Homo sapiens) (UniProt P21554); assay: Displacement of [3H] SR141716A from recombinant human CB1 receptor expressed in rat Chem1 cell membranes at 10 uM measured after 90 mins by scintillation counting method relative to control; in short: as §1
[22] = target: T1, Metabotropic glutamate receptor 6 (Homo sapiens, UniProt O15303); assay: Negative allosteric modulation of human mGlu6 receptor expressed in HEK cells harboring GIRK channel assessed as decrease in glutamate-induced thallium flux incubated for 142 secs followed by glutamate addition measured after 120 secs by Fluo4-AM dye based fluorescence assay; type: functional, cell-based
T1 sequence (O15303 whole entry): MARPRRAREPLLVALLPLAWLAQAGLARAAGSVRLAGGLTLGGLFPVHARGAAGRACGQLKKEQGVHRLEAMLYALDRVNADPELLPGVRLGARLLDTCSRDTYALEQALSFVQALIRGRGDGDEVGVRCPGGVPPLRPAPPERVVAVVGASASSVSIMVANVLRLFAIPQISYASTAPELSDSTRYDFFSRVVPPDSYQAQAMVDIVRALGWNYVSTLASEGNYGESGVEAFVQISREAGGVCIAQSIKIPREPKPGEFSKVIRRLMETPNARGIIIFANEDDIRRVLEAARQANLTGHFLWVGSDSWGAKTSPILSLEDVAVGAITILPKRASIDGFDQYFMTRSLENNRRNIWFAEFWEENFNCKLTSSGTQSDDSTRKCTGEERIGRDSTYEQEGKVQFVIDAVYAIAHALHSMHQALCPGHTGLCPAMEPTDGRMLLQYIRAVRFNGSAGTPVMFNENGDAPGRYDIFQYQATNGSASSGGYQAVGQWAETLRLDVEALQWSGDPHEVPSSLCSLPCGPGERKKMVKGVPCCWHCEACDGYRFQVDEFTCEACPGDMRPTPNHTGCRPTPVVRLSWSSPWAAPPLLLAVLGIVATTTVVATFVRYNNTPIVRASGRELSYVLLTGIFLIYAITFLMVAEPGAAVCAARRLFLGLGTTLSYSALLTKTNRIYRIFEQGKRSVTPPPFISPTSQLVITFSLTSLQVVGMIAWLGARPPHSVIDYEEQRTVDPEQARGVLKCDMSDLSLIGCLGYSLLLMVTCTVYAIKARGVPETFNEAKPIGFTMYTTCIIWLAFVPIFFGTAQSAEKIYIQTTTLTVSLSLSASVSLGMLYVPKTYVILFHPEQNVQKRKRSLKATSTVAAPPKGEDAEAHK

[23] = target: Neuropeptide Y receptor type 1 (Homo sapiens) (UniProt P25929); assay: Displacement of [125I] Peptide YY from Y1 receptor in human SK-N-MC cell membrane at 10 uM after 60 mins by scintillation counting method relative to control; type: cell membranes; in short: as §1
[24] = organism: Homo sapiens; assay: Displacement of [3H] spiperone from recombinant human D4.2 receptor expressed in CHOK1 cell membranes at 10 uM after 120 mins by scintillation counting method relative to control; in short: as §2
[25] = organism: Mus musculus; assay: Displacement of [3H] PDBu from phorbol ester receptor in ICR mouse brain membranes at 10 uM after 60 mins by scintillation counting method relative to control; type: cell membranes; conditions: Membrane; in short: as §1
[26] = target: T1, Metabotropic glutamate receptor 6; assay: Positive allosteric modulation of human mGlu6 receptor expressed in HEK cells assessed as increase in glutamate-induced calcium flux incubated for 142 secs followed by glutamate addition measured after 120 secs by Fluo4-AM dye based fluorescence assay; type: functional, cell-based
[27] = target: Alpha-1A adrenergic receptor (Rattus norvegicus) (UniProt P43140); assay: Displacement of [3H] prazosin from Wistar rat alpha1a receptor at 10 uM measured after 60 mins by scintillation counting method relative to control; in short: as §1
Alpha-1A adrenergic receptor (Rattus norvegicus), sequence (P43140 whole entry): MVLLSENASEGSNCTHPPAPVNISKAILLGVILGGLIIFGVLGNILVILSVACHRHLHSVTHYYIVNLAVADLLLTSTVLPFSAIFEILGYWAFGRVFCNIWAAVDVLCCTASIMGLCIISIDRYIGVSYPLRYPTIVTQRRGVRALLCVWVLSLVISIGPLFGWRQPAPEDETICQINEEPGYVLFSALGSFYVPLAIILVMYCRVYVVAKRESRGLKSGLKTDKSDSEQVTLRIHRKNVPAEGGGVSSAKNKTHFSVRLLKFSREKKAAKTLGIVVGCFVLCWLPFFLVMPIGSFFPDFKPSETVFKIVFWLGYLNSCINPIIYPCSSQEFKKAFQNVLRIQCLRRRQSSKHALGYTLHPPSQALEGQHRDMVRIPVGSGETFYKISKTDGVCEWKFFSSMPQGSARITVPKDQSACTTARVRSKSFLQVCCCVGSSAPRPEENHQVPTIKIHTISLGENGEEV

[28] = target: B1 bradykinin receptor (Homo sapiens) (UniProt P46663); assay: Displacement of [3H]kallidin (des-Arg10, Leu9) from recombinant human bradykinin B1 receptor expressed in CHOK1 cell membranes at 10 uM measured after 60 mins by scintillation counting method relative to control; in short: as §2

## COc1ccc(-c2c(C)nn3c(C(F)(F)F)cc(C)nc23)c(F)c1F
[1]
  pIC50: < 5.00
[2]
  inhibition: < 50%
[3]
  inhibition: < 50%
[4]
  pIC50: < 5.00
[5]
  inhibition: < 50%
[6]
  inhibition: < 50%
[7]
  inhibition: < 50%
[8]
  inhibition: < 50%
[9]
  inhibition at 10 µM: < 50%
[10]
  inhibition: < 50%
[11]
  Activity: Toxic
[12]
  inhibition at 10 µM: < 50%
[13]
  inhibition: < 50%
[14]
  inhibition: < 50%
[15]
  inhibition: < 50%
[16]
  inhibition: < 50%
[17]
  inhibition: < 50%
[18]
  pIC50: < 5.00
[19]
  inhibition: < 50%
[20]
  inhibition: < 50%
[21]
  inhibition: < 50%
[22]
  pIC50: < 5.00
[23]
  inhibition: < 50%
[24]
  inhibition: < 50%
[25]
  inhibition: < 50%
[26]
  pEC50: < 5.00
[27]
  inhibition: < 50%
[28]
  inhibition: < 50%

— ChEMBL document CHEMBL4138139, “Discovery of VU6005649, a CNS Penetrant mGlu7/8 Receptor PAM Derived from a Series of Pyrazolo[1,5-a]pyrimidines” (ACS Med Chem Lett, 2017)
